Columns and labels:
[1] = tested on: 786-0; test: Growth inhibition of human 786-0 cells after 48 hrs by coulter counting analysis; assay type: functional; conditions: 786-0, 48 h
In short: (§1)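 NCI five-dose screen at 0.01-100 µM, diluted from DMSO stocks in buffered saline (final DMSO <1%). Cells at 6×10^4 cells/ml in RPMI 1640 with 10% FBS, in duplicate wells, at 37 °C under 5% CO2 for 48 h. Cells diluted tenfold in saline and Coulter-counted. GI50, TGI and LC50 taken from log concentration-growth inhibition curves.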

[2] = Growth inhibition of human SF295 cells after 48 hrs by coulter counting analysis; assay type: functional; conditions: SF-295, 48 h
In short: (§2)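 Five-dose NCI-60 follow-up, 0.01–100 µM, made from DMSO stock in buffered saline (final DMSO <1%), in duplicate wells. Cells in RPMI 1640 with 10% FBS at 6×10^4 cells/ml, 37 °C, 5% CO2, 48 h. Cells diluted tenfold in saline, Coulter-counted and corrected for dilution. GI50, TGI and LC50 taken from log concentration–percent growth curves.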

[3] = Growth inhibition of human NCI60 cells after 48 hrs by coulter counting analysis; assay type: functional; conditions: NCI60, 48 h
In short: (§3)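 Five-dose screen (0.01-100 µM, DMSO-solubilized, under 1% DMSO final), cells in RPMI 1640 + 10% FBS at 6×10^4 cells/ml, duplicate wells, 37 °C, 5% CO2, 48 h. Cells then diluted tenfold in saline and counted by Coulter counter with dilution correction. Controls held buffer/saline/DMSO at matching dilutions. GI50 derived from log concentration-percent growth inhibition curves.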

[4] = Growth inhibition of human OVCAR8 cells at 10 uM after 48 hrs by sulforhodamine B assay relative to control; assay type: functional; conditions: OVCAR-8, 48 h, read-out: GI
In short: (§4)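 NCI-60 primary screen at a single 10 µM dose. Continuous 48 h exposure, with growth or viability estimated by sulforhodamine B protein staining. Reported as percent growth inhibition of treated cells relative to untreated growth.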

[5] = Growth inhibition of human MOLT4 cells at 10 uM after 48 hrs by sulforhodamine B assay relative to control; assay type: functional; conditions: MOLT-4, 48 h, read-out: GI; in short: as §4
[6] = tested on: DU-145; test: Growth inhibition of human DU145 cells after 48 hrs by coulter counting analysis; assay type: functional; conditions: DU-145, 48 h; in short: as §1
[7] = Growth inhibition of human UO31 cells at 10 uM after 48 hrs by sulforhodamine B assay relative to control; assay type: functional; conditions: UO-31, 48 h, read-out: GI
In short: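 NCI-60 primary single-dose screen at 10 µM with continuous 48 h exposure. Cell viability/growth read by sulforhodamine B protein staining. Reported as percent growth inhibition relative to untreated cells.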

[8] = target: Cyclin-dependent kinase 4/cyclin D1 (Homo sapiens) (UniProt P11802+P24385); test: Inhibition of CDK4/Cyclin D1 (unknown origin) at 20 uM after 30 mins by scintillation counting analysis relative to control; assay type: protein-complex assay
In short: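 Recombinant kinases, cloned, expressed and purified in-house. Radiometric ³³P-ATP assay with kinase at ~10-50 nM final and 1-5 µg peptide or protein substrate. Compound at 20 µM final, in duplicate. Reaction started by adding ATP, run 30 min at ambient temperature, then spotted on P81 phosphocellulose. Plates washed in 1% phosphoric acid and counted by scintillation. No-substrate blank subtracted. Result is mean % activity change versus DMSO control.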

[9] = Growth inhibition of human OVCAR5 cells after 48 hrs by coulter counting analysis; assay type: functional; conditions: OVCAR-5, 48 h; in short: as §2
[10] = Growth inhibition of human HCT15 cells after 48 hrs by coulter counting analysis; assay type: functional; conditions: HCT-15, 48 h; in short: as §1
[11] = Growth inhibition of human LOXIMVI cells after 48 hrs by coulter counting analysis; assay type: functional; conditions: LOX IMVI; in short: as §1
[12] = tested on: IGROV-1; test: Growth inhibition of human IGROV1 cells after 48 hrs by coulter counting analysis; assay type: functional; conditions: IGROV-1, 48 h; in short: as §1
[13] = tested on: MDA-MB-468; test: Growth inhibition of human MDA-MB-468 cells after 48 hrs by coulter counting analysis; assay type: functional; conditions: MDA-MB-468, 48 h; in short: as §2
[14] = tested on: SN12C; test: Growth inhibition of human SN12C cells after 48 hrs by coulter counting analysis; assay type: functional; in short: as §2
[15] = tested on: MDA-MB-231; test: Growth inhibition of human MDA-MB-231 cells after 48 hrs by coulter counting analysis; assay type: functional; conditions: MDA-MB-231, 48 h; in short: as §1
[16] = Growth inhibition of human Hs 578T cells after 48 hrs by coulter counting analysis; assay type: functional; in short: as §1
[17] = tested on: PC-3; test: Growth inhibition of human PC3 cells after 48 hrs by coulter counting analysis; assay type: functional; conditions: PC-3, 48 h; in short: as §2
[18] = tested on: HOP-62; test: Growth inhibition of human HOP62 cells after 48 hrs by coulter counting analysis; assay type: functional; conditions: HOP-62, 48 h; in short: as §1
[19] = tested on: SK-MEL-5; test: Growth inhibition of human SK-MEL-5 cells after 48 hrs by coulter counting analysis; assay type: functional; conditions: SK-MEL-5, 48 h; in short: as §2
[20] = tested on: NCI-H460; test: Growth inhibition of human NCI-H460 cells at 10 uM after 48 hrs by sulforhodamine B assay relative to control; assay type: functional; conditions: NCI-H460, 48 h, read-out: GI; in short: as §4
[21] = Growth inhibition of human NCI-ADR-RES cells after 48 hrs by coulter counting analysis; assay type: functional; in short: as §2
[22] = tested on: HT-29; test: Growth inhibition of human HT-29 cells after 48 hrs by coulter counting analysis; assay type: functional; conditions: HT-29, 48 h; in short: as §1
[23] = tested on: NCI-H322M; test: Growth inhibition of human NCI-H322M cells after 48 hrs by coulter counting analysis; assay type: functional; in short: as §2
[24] = tested on: HCT-116; test: Growth inhibition of human HCT116 cells after 48 hrs by coulter counting analysis; assay type: functional; conditions: HCT-116, 48 h; in short: as §1
[25] = Growth inhibition of human HCC2998 cells after 48 hrs by coulter counting analysis; assay type: functional; conditions: HCC 2998, 48 h; in short: as §1
[26] = tested on: NCI-H23; test: Growth inhibition of human NCI-H23 cells after 48 hrs by coulter counting analysis; assay type: functional; conditions: NCI-H23, 48 h; in short: as §2
[27] = tested on: HL-60(TB); test: Growth inhibition of human HL-60(TB) cells after 48 hrs by coulter counting analysis; assay type: functional; conditions: HL-60, 48 h; in short: as §3
[28] = Growth inhibition of human SF539 cells after 48 hrs by coulter counting analysis; assay type: functional; conditions: SF-539, 48 h; in short: as §2
[29] = tested on: DU-145; test: Growth inhibition of human DU145 cells at 10 uM after 48 hrs by sulforhodamine B assay relative to control; assay type: functional; conditions: DU-145, 48 h, read-out: GI
In short: (§5)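 NCI-60 primary screen at a single dose of 10 µM with 48 h continuous exposure. Growth or viability read by sulforhodamine B protein staining and expressed as percent growth inhibition versus untreated cells.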

[30] = tested on: MCF7; test: Growth inhibition of human MCF7 cells at 10 uM after 48 hrs by sulforhodamine B assay relative to control; assay type: functional; conditions: MCF7, 48 h, read-out: GI; in short: as §5
[31] = Growth inhibition of human NCI-ADR-RES cells at 10 uM after 48 hrs by sulforhodamine B assay relative to control; assay type: functional; conditions: read-out: GI; in short: as §4
[32] = tested on: SNB-75; test: Growth inhibition of human SNB75 cells at 10 uM after 48 hrs by sulforhodamine B assay relative to control; assay type: functional; conditions: SNB-75, 48 h, read-out: GI; in short: as §4

Compound | GI50 [1] [µM] | GI50 [2] [µM] | LC50 [3] [µM] | TGI [3] [µM] | GI50 [6] [µM] | inhibition [8] [%] | GI50 [9] [µM] | GI50 [10] [µM] | GI50 [11] [µM] | GI50 [12] [µM] | GI50 [13] [µM] | GI50 [14] [µM] | GI50 [15] [µM] | GI50 [17] [µM] | GI50 [18] [µM] | GI50 [19] [µM] | GI50 [21] [µM] | GI50 [22] [µM] | GI50 [23] [µM] | GI50 [24] [µM] | also measured
COc1c2occc2c(OC)c2c(=O)c(CN3CCOCC3)c(/C=C/c3ccc(Cl)cc3)oc12 | 3.09 | 2.01 | 87.1 | 33.1 | 2.63 | 6 | 2.76 | 2.78 | 2.18 | 1.94 | 2.12 | 3.05 | 2.92 | 2.5 | 3.24 | 1.24 | 3.12 | 2.69 | 2.54 | 2.92 | inhibition of growth at 10 µM [4]: 60%; inhibition of growth at 10 µM [5]: 93%; inhibition of growth at 10 µM [7]: 61%; GI50 [16]: 1.9 µM; inhibition of growth at 10 µM [20]: 88%; GI50 [25]: 2.85 µM; GI50 [26]: 3 µM
COc1c(C(=O)/C=C/c2ccc(Cl)cc2)c(O)c(Br)c2occc12 | 2.99 | 6.67 | 87.1 | 28.8 | 4.07 | 15 | 6.04 | 3.43 | 2.2 | 3.04 | 2.13 | 3.77 | 4.33 | 2.94 | 6.82 | 3.33 | 3.07 | 4.11 | 5.22 | 2.83 | GI50 [27]: 1.72 µM; GI50 [25]: 2.5 µM; GI50 [26]: 3.25 µM
COc1c2ccoc2c(/C=C/C=O)c2oc(-c3ccccc3)cc(=O)c12 | 26.9 | 13.6 | 87.1 | 35.5 | 10.7 | 0 | 22.3 | 2.52 | 1.48 | 17.5 | 7.02 | 2.71 | 4.1 | 3.23 | 2.49 | 3.04 | 3.01 | 25.1 | 9.69 | 1.7 | GI50 [16]: 7.2 µM; GI50 [27]: 2.33 µM; GI50 [25]: 16.1 µM; GI50 [28]: 3.59 µM; GI50 [26]: 2.44 µM
COc1ccccc1/C=C/C(=O)c1c(O)cc2occc2c1OC | 35.3 | 16.6 | 100 | 89.1 | 23.5 | 0 | > 100 | > 100 | 30.1 | 26 | 10.3 | > 100 | 33.1 | > 100 | 19.3 | > 100 | 29.6 | > 100 | > 100 | 40.4 | inhibition of growth at 10 µM [5]: 66%; inhibition of growth at 10 µM [29]: 78%; GI50 [16]: 38.2 µM; inhibition of growth at 10 µM [30]: 60%; inhibition of growth at 10 µM [20]: 61%; GI50 [25]: > 100 µM; GI50 [28]: 24.3 µM; GI50 [26]: 22.4 µM
COc1c(C(=O)/C=C/c2ccccc2)c(O)cc2occc12 | 16.2 | 7.83 | 55 | 18.6 | 3.81 | 13 | 5.67 | 5.25 | 1.69 | 3.51 | 6.77 | 4.48 | 4.38 | 7.01 | 11.3 | 3.87 | 2.42 | 6.34 | 13.6 | 3.72 | inhibition of growth at 10 µM [31]: 68%; inhibition of growth at 10 µM [5]: 89%; inhibition of growth at 10 µM [7]: 60%; inhibition of growth at 10 µM [29]: 75%; GI50 [16]: 2.76 µM; inhibition of growth at 10 µM [30]: 76%; inhibition of growth at 10 µM [32]: 86%; GI50 [25]: 3.76 µM; GI50 [28]: 3.22 µM; GI50 [26]: 6.12 µM
C=CCc1c(O)c(C(=O)/C=C/c2ccc(Cl)cc2)c(OC)c2ccoc12 | 4.83 | 2.77 | 37.1 | 11 | 3.85 | 0 | 2.8 | 3.4 | 1.63 | 3.46 | 2.27 | 4.96 | 4.3 | 3.81 | 2.31 | 2.07 | 2.23 | 1.89 | 4.88 | 2.74 | GI50 [16]: 4.02 µM; GI50 [25]: 1.79 µM; GI50 [28]: 1.79 µM; GI50 [26]: 2.78 µM
C=CCc1c(O)c(C(=O)/C=C/c2ccccc2)c(OC)c2ccoc12 | 4.12 | 2.44 | 41.7 | 11.2 | 4.92 | 0 | 3.22 | 2.91 | 1.56 | 3.35 | 3.07 | 3.79 | 3.11 | 3.68 | 5.32 | 2.66 | 1.88 | 3.01 | 3.19 | 3.03 | GI50 [16]: 3.9 µM; GI50 [25]: 1.73 µM; GI50 [28]: 1.71 µM; GI50 [26]: 2.52 µM
COc1ccc(-c2cc(=O)c3c(OC)c4ccoc4c(/C=C/C=O)c3o2)cc1 | 16.8 | 3.4 | 72.4 | 26.3 | 4.53 | 0 | 11.7 | 1.73 | 1.08 | 13.6 | 3.58 | 2.32 | 4.22 | 2.58 | 2.98 | 1.69 | 2.84 | 18.1 | 5.06 | 1.06 | GI50 [16]: 10.4 µM; GI50 [27]: 2.72 µM; GI50 [25]: 13.7 µM; GI50 [28]: 4.14 µM; GI50 [26]: 2.8 µM

Reference: ChEMBL document CHEMBL3286372, “Design, synthesis and structure-activity relationship of novel semi-synthetic flavonoids as antiproliferative agents” (2014)
